The source of these data is ChEMBL document CHEMBL3612066, “Design, Synthesis, and Biological Evaluation of Pyrazolo[1,5-a]pyridine-3-carboxamides as Novel Antitubercular Agents” (ACS Med Chem Lett, 2015).

Values after ≈ are worked out from the molar mass of the structure shown.

Holding throughout (type): functional
Assay [1] relates to Mycobacterium tuberculosis. Description: Antitubercular activity against multidrug-resistant Mycobacterium tuberculosis UAl9804 after 7 days by autoluminescent assay. As to conditions: UAl9804, 168 h. Summed up:
(§1)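 Autoluminescent assay against MDR clinical isolates (3495, P71, 9804, 4768, P163). Bacterial growth was read as bioluminescence intensity with no added substrate. MIC values are means of two independent experiments.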

Assay [2] has as its system Mycobacterium tuberculosis. Put plainly: Antitubercular activity against multidrug-resistant Mycobacterium tuberculosis UAl4768 after 7 days by autoluminescent assay. As to conditions: UAl4768, 168 h. Summed up:
as §1

The subject of assay [3] is Mycobacterium tuberculosis. Put plainly: Antitubercular activity against multidrug-resistant Mycobacterium tuberculosis UAlP163 after 7 days by autoluminescent assay. As to conditions: UAlP163, 168 h. Put shortly:
as §1

Assay [4] deals with Mycobacterium tuberculosis. Description: Antitubercular activity against multidrug-resistant Mycobacterium tuberculosis UAl3495 after 7 days by autoluminescent assay. As to conditions: UAl3495, 168 h. Put shortly:
as §1

For assay [5], the system named is Mycobacterium tuberculosis. Description: Antitubercular activity against multidrug-resistant Mycobacterium tuberculosis UAlP7 after 7 days by autoluminescent assay. As to conditions: UAlP7, 168 h. Summed up: as §1

The MIC is the lowest concentration found to suppress growth. Read a high MIC as a less susceptible organism.

On to `Cc1ccn2nc(C)c(C(=O)NCc3ccc(N4CCC(c5ccc(OC(F)(F)F)cc5)CC4)cc3)c2c1`, for which the MIC in assay [1] was < 0.383 µM; in assay [2], < 0.383 µM; in assay [3] it was < 0.383 µM; in assay [4], 1.91 µM (≈ 1 µg/mL); in assay [5], < 0.383 µM.
With `COc1ccn2nc(C)c(C(=O)NCc3ccc(N4CCC(c5ccc(OC(F)(F)F)cc5)CC4)cc3)c2c1`, the MIC was < 0.0111 µM in assay [1]; 0.0111 µM (≈ 0.00598 µg/mL) in assay [2]; 0.0111 µM (≈ 0.00598 µg/mL) in assay [3]; 0.0223 µM (≈ 0.012 µg/mL) in assay [4]; 0.0111 µM (≈ 0.00598 µg/mL) in assay [5].
Consider `CCc1nn2ccc(Cl)cc2c1C(=O)NCc1ccc(N2CCC(c3ccc(OC(F)(F)F)cc3)CC2)cc1`, for which the minimum inhibitory concentration (MIC) in assay [1] was < 0.0359 µM; in assay [2], 0.0359 µM (≈ 0.02 µg/mL); in assay [3] it was < 0.0359 µM; in assay [5], 0.0718 µM (≈ 0.04 µg/mL).
Take `Cc1nn2ccc(Cl)cc2c1C(=O)NCc1ccc(N2CCC(c3ccc(OC(F)(F)F)cc3)CC2)cc1`: the MIC in assay [1], in assay [2], in assay [3] and in assay [5] was < 0.184 µM throughout.
